# Measurements from different studies.
SMILES,host,medium,route,dose,setting,Cmax
O=C(Nc1cc(F)c(F)c(F)c1)c1ccc(F)c(S(=O)(=O)NCc2cccc(B(O)O)c2)c1,male Sprague-Dawley rat,plasma,intravenous,2 mg/kg,,460 ng/mL
CNCc1cc(-c2ccccc2F)n(S(=O)(=O)c2cccnc2)c1,male Sprague-Dawley rat,plasma,oral,10 mg/kg,,140 ng/mL
CCc1cc(C(=O)NC)c2nccc(N3CCc4c(cc(Cn5ccnc5)cc4-c4cn(C)nc4C(F)(F)F)C3=O)c2c1,male Sprague-Dawley rat,plasma,oral,50 mg/kg,single dose,6170 ng/mL
COc1cc2c3c(n(CCCN4CCOCC4)c(=O)c2cc1OC)-c1cc2c(cc1C3=O)OCO2,female Fischer 344 rat,plasma,intravenous,24 mg/m²,single dose,568 ng/mL
CCOC(=O)[C@@]12C[C@@H]1[C@@H](n1ccc3c(NC)nc(C#Cc4ccc(Cl)s4)nc31)[C@H](O)[C@@H]2O,male Sprague-Dawley rat,plasma,oral,3 mg/kg,,67.1 ng/mL
COCc1nn(Cc2ccc(Cn3ccccc3=O)cc2)cc1C(=O)NCc1c(F)ccc(OC)c1F,male Sprague-Dawley rat,plasma,oral,10 mg/kg,,2890 ng/mL
COc1ccc2c(Cc3ccccc3F)c3n(c(=O)c2c1OC)CCc1cc2c(cc1-3)OCO2,rat,plasma,oral,5 mg/kg,,310 ng/mL
Oc1c(Br)cc(Cl)c2cccnc12,Sprague-Dawley rat,plasma,oral,20 mg/kg,,1700 ng/mL
C=CC(=O)N1CC2CC(n3nc(-c4ccc(C(=O)Nc5ccccn5)cc4)c4c(N)ncnc43)CC2C1 (stereo not shown),male Wistar rat,plasma,oral,300 mg/kg,,6140 ng/mL
CNC(=O)c1c(C)oc2cc(Oc3ncnc4cc(OC)c(OC)cc34)ccc12,Sprague-Dawley rat,plasma,oral,1 mg/kg,single dose,712 ng/mL
COc1cc(/C=C/C(=O)CC(=O)/C=C/c2ccc(O)c(OC)c2)ccc1O,male Sprague-Dawley rat,plasma,oral,100 mg/kg,,5.99 ng/mL
CC(C)OC(=O)NC1CCN(Cc2cc(Cl)c3cccnc3c2O)CC1,rat,blood,intraperitoneal,30 mg/kg,,200 nM
COCc1nn(Cc2ccc(Cn3ccccc3=O)cc2)cc1C(=O)NCc1nccc(OC)c1F,male Sprague-Dawley rat,plasma,oral,10 mg/kg,,1940 ng/mL
Cc1noc(-c2cc3cc(-c4nc(C(=O)NCc5ccncc5)[nH]c4C)ccc3[nH]2)n1,Sprague-Dawley rat,plasma,oral,10 mg/kg,suspension,2200 nM
N#Cc1[nH]nnc1-c1cccc(-c2cc(F)cc(C(F)(F)F)c2)c1,male Sprague-Dawley rat,plasma,oral,10 mg/kg,,5750 ng/mL
O=C1N(Cc2ccccc2Cl)c2ccccc2C12NN=C(c1ccccc1)S2 (stereo not shown),Sprague-Dawley rat,plasma,oral,40 mg/kg,,1190 ng/mL
N#Cc1ccc(Nc2nc(N)cc(Oc3c(F)cc(-c4ccc(C#N)cc4)cc3F)n2)cc1,Sprague-Dawley rat,plasma,oral,5 mg/kg,,15.4 ng/mL
N#Cc1[nH]nnc1-c1csc(-c2ccc(Cl)cc2)n1,male Sprague-Dawley rat,plasma,oral,10 mg/kg,,5230 ng/mL
Cc1c(-c2ccccc2)cccc1N1C(=O)c2cc(CN[C@H](C(=O)O)C(C)O)c(OCc3cccc(C#N)c3)cc2C1=O (stereo partly shown),Sprague-Dawley rat,plasma,intravenous,5 mg/kg,,4350 ng/mL
COc1nc(-c2cc(C)c(N[C@@H](C)c3cc(F)cc(F)c3)nn2)ccc1-n1cnc(C)c1,male Sprague-Dawley rat,plasma,intravenous,1 mg/kg,single dose,3570 ng/mL
COCc1nn(Cc2ccc(Cn3ccccc3=O)cc2)cc1C(=O)NCc1c(C#N)ccc(OC)c1F,male Sprague-Dawley rat,plasma,oral,10 mg/kg,,360 ng/mL
Cc1ccc(S(=O)(=O)n2cc3c4c2C(=O)C(NCc2ccc(Cl)cc2)=CC4=NCC3)cc1,rat,plasma,intravenous,5 mg/kg,single dose,1240 ng/mL
